From ChEMBL document CHEMBL1136302, “Modified 3-alkyl-1,8-dibenzylxanthines as GTP-competitive inhibitors of phosphoenolpyruvate carboxykinase” (Bioorg Med Chem Lett, 2003)

Test: Inhibitory activity against human cytosolic phosphoenolpyruvate carboxykinase (PEPCK) enzyme
Method in brief: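 Recombinant human cytosolic GST-PEPCK at room temperature in 30 mM potassium phosphate pH 7.6 with 0.3 mM GTP, 0.3 mM OAA, 3 mM MgCl2, 0.075 mM MnCl2, 1 mM DTT, 0.2 mM ADP, 1 mM NADH and 1 mg/mL BSA. Coupled to pyruvate kinase and lactate dehydrogenase (0.9 U/mL each). Absorbance change at 340 read over 20 min. Eight concentrations in duplicate, averaged; IC50 derived.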

| IC50 [µM] | Structure (SMILES) |
| --- | --- |
| 375 | CCCCn1c(=O)n(CCC)c(=O)c2[nH]c(C)nc21 |
| 100 | C=CCn1c(=O)c2[nH]c(CC)nc2n(CCCC)c1=O |
| 225 | C=CCn1c(=O)c2[nH]c(C)nc2n(CCCC)c1=O |
| 37 | C=CCn1c(=O)c2[nH]c(Cc3ccc(N)cc3)nc2n(CCCC)c1=O |
| 2.11 | CCCCn1c(=O)n(Cc2ccccc2F)c(=O)c2[nH]c(Cc3ccc(NC(C)=O)cc3)nc21 |
| 8.15 | CCCCn1c(=O)n(Cc2ccccc2)c(=O)c2[nH]c(Cc3ccc(NC(C)=O)cc3)nc21 |

Test: Inhibitory activity against human cytosolic phosphoenolpyruvate carboxykinase (PEPCK) enzyme at a concentration of 500 uM
Method in brief: (§1)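 The same coupled GST-PEPCK assay was run in 30 mM potassium phosphate pH 7.6 at room temperature. It used 0.3 mM each of GTP and OAA, plus Mg2+/Mn2+, ADP, NADH and BSA, with pyruvate kinase and lactate dehydrogenase coupling. Rate was read at 340 over 20 min. Percent inhibition is given at the highest concentration tested, as the duplicate average.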

| inhibition [%] | Structure (SMILES) |
| --- | --- |
| 39 | C=CCn1c(=O)c2[nH]cnc2n(CCCC)c1=O |
| 1.7 | C=CCn1c(=O)c2[nH]c(-c3ccc(NC(C)=O)cc3)nc2n(CCCC)c1=O |
| 34 | C=CCn1c(=O)c2c(nc(C)n2CC)n(CCCC)c1=O |

Test: Inhibitory activity against human cytosolic phosphoenolpyruvate carboxykinase (PEPCK) enzyme at a concentration of 25 uM
Method in brief: as §1

| inhibition [%] | Structure (SMILES) |
| --- | --- |
| 29 | C=CCn1c(=O)c2[nH]c(Cc3ccccc3)nc2n(CCCC)c1=O |
| 36 | CCCCn1c(=O)n(CCOC)c(=O)c2[nH]c(Cc3ccc(NC(C)=O)cc3)nc21 |
| 46 | CCCCn1c(=O)n(Cc2cccc(F)c2)c(=O)c2[nH]c(Cc3ccc(NC(C)=O)cc3)nc21 |
